Data taken from paper PMC3574227 (Journal of medicinal chemistry, 2013).
Values joined by “and” are separate entries in the source; they are usually repeats but may differ in a detail not shown here. Equal entries are not always repeated. Each block holds one compound with its values, some of them ahead of it.

Experiments:
[1] = test system: human plasma; assay: Activated partial thromboplastin time; conditions: for concentration required for a 2-fold increase in APTT: citrated human plasma
[2] = test system: human plasma; assay: Prothrombin time; conditions: citrated human plasma
Summary of the method: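 One-stage recalcification PT on a fibrometer. Test compound was made up in citrated pooled normal human plasma and held 30 s at 37 °C. Clotting was then started with prewarmed reconstituted thromboplastin-D. Clotting time was plotted against concentration and fitted to a quadratic trend line, from which the concentration doubling clotting time was taken.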

[3] = target: human factor XIa (Homo sapiens, UniProt P03951); assay: Direct inhibition of FXIa, chromogenic substrate; assay type: biochemical
Chain of human factor XIa (P03951 19-387 limits assumed): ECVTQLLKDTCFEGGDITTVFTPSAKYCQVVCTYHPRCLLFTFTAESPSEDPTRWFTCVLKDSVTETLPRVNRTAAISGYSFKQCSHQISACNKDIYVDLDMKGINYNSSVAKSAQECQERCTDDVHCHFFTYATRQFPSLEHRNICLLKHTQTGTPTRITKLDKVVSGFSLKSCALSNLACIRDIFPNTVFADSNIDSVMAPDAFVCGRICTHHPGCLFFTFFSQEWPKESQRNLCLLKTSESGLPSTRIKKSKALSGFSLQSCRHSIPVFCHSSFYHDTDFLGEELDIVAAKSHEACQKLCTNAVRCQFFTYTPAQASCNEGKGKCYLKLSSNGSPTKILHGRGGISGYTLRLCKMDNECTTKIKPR
Chain of human factor XIa (P03951 388-625 limits assumed): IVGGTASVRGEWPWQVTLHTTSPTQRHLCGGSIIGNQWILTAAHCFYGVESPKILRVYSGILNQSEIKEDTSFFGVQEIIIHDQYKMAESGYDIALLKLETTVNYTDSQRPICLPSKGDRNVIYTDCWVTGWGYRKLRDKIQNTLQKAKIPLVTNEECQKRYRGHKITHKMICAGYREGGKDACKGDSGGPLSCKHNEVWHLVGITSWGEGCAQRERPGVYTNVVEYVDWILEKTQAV

[4] = target: factor VIIa (Homo sapiens, UniProt P08709); assay: Chromogenic substrate hydrolysis assay, factor VIIa; assay type: biochemical; conditions: NI = no inhibition observed up to 3.7 mg/mL
Chain of factor VIIa (P08709 213-466 limits assumed): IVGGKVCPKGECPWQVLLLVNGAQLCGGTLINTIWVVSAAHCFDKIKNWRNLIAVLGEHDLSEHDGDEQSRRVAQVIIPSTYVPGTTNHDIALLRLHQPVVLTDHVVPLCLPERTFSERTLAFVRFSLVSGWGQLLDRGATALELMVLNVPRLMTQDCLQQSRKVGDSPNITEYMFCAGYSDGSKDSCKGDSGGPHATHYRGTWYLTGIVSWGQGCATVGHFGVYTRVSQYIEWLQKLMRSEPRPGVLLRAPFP
Chain of factor VIIa (P08709 61-212 limits assumed): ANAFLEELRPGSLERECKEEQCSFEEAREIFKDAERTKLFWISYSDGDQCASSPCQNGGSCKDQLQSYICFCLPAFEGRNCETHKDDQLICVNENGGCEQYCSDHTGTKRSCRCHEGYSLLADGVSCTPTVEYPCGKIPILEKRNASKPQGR
Chain of factor VIIa (P13726 33-295 partner): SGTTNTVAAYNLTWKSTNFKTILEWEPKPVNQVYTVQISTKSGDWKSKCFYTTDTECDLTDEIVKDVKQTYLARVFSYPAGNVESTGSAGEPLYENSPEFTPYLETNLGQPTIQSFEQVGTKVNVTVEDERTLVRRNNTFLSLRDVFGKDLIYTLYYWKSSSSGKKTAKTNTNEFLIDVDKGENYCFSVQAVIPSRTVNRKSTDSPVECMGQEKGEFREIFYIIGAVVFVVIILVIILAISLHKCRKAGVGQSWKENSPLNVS
Summary of the method: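 Plasma-derived human factor VIIa (8 nM) with 40 nM recombinant tissue factor and Spectrozyme factor VIIa substrate (1000 µM, in well; level chosen from KM). Residual activity was read spectrophotometrically across six or more serially diluted test compound concentrations to build an inhibition profile for IC50.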

[5] = target: T1, bovine trypsin (Bos taurus, UniProt P00760); assay: Chromogenic substrate hydrolysis assay, trypsin; assay type: biochemical; conditions: NI = no inhibition observed up to 1.8 mg/mL
T1 sequence (P00760 24-246): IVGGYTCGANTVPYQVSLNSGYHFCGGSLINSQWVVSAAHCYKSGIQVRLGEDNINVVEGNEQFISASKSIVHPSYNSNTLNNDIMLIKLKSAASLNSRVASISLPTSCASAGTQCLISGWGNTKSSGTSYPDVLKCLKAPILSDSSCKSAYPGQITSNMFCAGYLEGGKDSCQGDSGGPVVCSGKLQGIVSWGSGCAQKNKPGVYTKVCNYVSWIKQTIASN
Summary of the method: (§1)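 Digestive protease counter-screen: bovine trypsin 72.5 ng/mL with S-2222 80 µM, or bovine α-chymotrypsin 500 ng/mL with Spectrozyme CTY 240 µM (in-well levels; substrate chosen from KM). Fractional residual activity was measured spectrophotometrically at six or more serially diluted test compound concentrations, profiled for IC50.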

[6] = target: bovine chymotrypsin (Bos taurus, UniProt P00766); assay: Chromogenic substrate hydrolysis assay, chymotrypsin; assay type: biochemical; conditions: NI = no inhibition observed up to 1.8 mg/mL
Summary of the method: as §1

[7] = target: factor IXa (Homo sapiens, UniProt P00740); assay: Chromogenic substrate hydrolysis assay, factor IXa; assay type: biochemical
Chain of factor IXa (P00740 227-461 limits assumed): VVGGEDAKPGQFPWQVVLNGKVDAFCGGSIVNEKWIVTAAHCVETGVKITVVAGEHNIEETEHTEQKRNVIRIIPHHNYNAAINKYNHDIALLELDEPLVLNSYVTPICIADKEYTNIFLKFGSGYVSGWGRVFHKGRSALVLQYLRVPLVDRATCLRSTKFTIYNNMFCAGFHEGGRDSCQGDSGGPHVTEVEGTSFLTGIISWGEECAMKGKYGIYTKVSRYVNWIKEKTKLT
Chain of factor IXa (P00740 47-191 limits assumed): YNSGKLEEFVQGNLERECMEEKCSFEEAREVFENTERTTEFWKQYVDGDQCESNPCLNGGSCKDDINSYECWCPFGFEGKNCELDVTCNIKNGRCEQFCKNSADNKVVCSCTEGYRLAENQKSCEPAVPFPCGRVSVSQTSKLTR
Summary of the method: (§2)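 Chromogenic substrate hydrolysis with human plasma enzymes, substrate level set from its KM. Enzyme and substrate in well: thrombin 6 nM with Spectrozyme TH 50 µM; factor Xa 1.09 nM with Spectrozyme FXa 125 µM; factor XIIa 5 nM with Spectrozyme FXIIa 125 µM; factor IXa 89 nM with Spectrozyme FIXa 850 µM. Residual activity read spectrophotometrically at six or more serial test compound dilutions, then dose–response fitted.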

[8] = test system: FXIa Catalytic Domain (FXIa-CD); assay: Michaelis-Menten kinetics of S-2366 hydrolysis by FXIa catalytic domain; assay type: biochemical, human
[9] = target: T2, human FXIa (Homo sapiens, UniProt P03951); assay: Inhibition of FXIa activation of FIX; assay type: biochemical; conditions: 6 at 3 µM, FIX 0.5 µM, after 120 min of incubation
T2 sequence (P03951 19-387 limits assumed): as the sequence (P03951 19-387 limits assumed) above
T2 sequence (P03951 388-625 limits assumed): as the sequence (P03951 388-625 limits assumed) above

[10] = target: T2, human FXIa; assay: Competitive inhibition of FXIa by 6 in the presence of UFH; assay type: biochemical
[11] = test system: human whole blood; assay: Thromboelastography
Summary of the method: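 Thromboelastography at 37 °C: 200 mM CaCl2 stock placed in cup, then sodium-citrated human whole blood containing test compound or water added to recalcify. The cup oscillated through 4°45′ at 0.1 Hz. R, α, maximum amplitude (MA) and shear elastic modulus G were recorded automatically, with G = 5000 × MA/(100 − MA).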

[12] = target: T3, factor XIIa (Homo sapiens, UniProt P00748); assay: Chromogenic substrate hydrolysis assay, factor XIIa; assay type: biochemical
T3 sequence (P00748 373-615 limits assumed): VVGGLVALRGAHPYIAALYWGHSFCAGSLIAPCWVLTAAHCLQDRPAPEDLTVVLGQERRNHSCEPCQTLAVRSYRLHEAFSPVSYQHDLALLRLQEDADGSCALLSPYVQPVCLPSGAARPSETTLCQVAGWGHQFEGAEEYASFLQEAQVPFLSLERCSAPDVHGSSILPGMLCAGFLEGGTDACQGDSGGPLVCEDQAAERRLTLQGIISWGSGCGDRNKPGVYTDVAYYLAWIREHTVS
T3 sequence (P00748 20-372 partner limits assumed): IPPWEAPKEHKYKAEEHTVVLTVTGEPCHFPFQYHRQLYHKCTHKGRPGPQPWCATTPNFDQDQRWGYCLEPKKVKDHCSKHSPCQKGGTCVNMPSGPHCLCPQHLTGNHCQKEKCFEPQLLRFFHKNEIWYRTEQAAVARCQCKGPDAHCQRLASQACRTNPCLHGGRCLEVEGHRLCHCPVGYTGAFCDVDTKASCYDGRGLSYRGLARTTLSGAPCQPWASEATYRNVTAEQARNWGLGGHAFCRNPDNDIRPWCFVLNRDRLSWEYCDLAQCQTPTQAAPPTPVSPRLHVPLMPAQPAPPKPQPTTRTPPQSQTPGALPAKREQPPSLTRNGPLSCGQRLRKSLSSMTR
Summary of the method: as §2

[13] = target: FXIa Wild Type (Homo sapiens, UniProt P03951); assay: Michaelis-Menten kinetics of S-2366 hydrolysis by wild-type FXIa; assay type: biochemical
Chain of FXIa Wild Type (P03951 19-387 limits assumed): as the sequence (P03951 19-387 limits assumed) above
Chain of FXIa Wild Type (P03951 388-625 limits assumed): as the sequence (P03951 388-625 limits assumed) above

[14] = target: thrombin (Homo sapiens, UniProt P00734); assay: Chromogenic substrate hydrolysis assay, thrombin; assay type: biochemical
Summary of the method: as §2

[15] = 6 over the concentration range of 0–280 µg/mL

Compound: COc1cc([C@H]2Oc3cc([C@H]4Oc5cc(OS(=O)(=O)[O-])cc(O)c5C(=O)[C@@H]4OS(=O)(=O)[O-])ccc3O[C@@H]2COS(=O)(=O)[O-])ccc1OS(=O)(=O)[O-].[Na+].[Na+].[Na+].[Na+] [Molecule 2, sulfated silibinin]
concentration required for a 2-fold increase in APTT [1]: much higher | concentration required for a 2-fold increase in PT [2]: much higher

Compound: O=C(/C=C/c1ccc(OS(=O)(=O)[O-])c(OS(=O)(=O)[O-])c1)O[C@@H]1C[C@](O)(C(=O)[O-])C[C@@H](OS(=O)(=O)[O-])[C@H]1OS(=O)(=O)[O-].[Na+].[Na+].[Na+].[Na+].[Na+] [Molecule 4, sulfated chlorogenic acid]
concentration required for a 2-fold increase in APTT [1]: much higher | concentration required for a 2-fold increase in PT [2]: much higher

inhibition of FXIa proteolytic activity ([3]; highest concentration tested (300 µM)): completely inactive
Compound: O=C(OC[C@H]1O[C@@H](OC(=O)c2cc(O)c(O)c(O)c2)[C@H](OC(=O)c2cc(O)c(O)c(O)c2)[C@@H](OC(=O)c2cc(O)c(O)c(O)c2)[C@@H]1OC(=O)c1cc(O)c(O)c(O)c1)c1cc(O)c(O)c(O)c1 [Molecule 5, pentagalloyl glucopyranoside, reference compound]

IC50 [4]: no inhibition | IC50 [3]: 0.612 µM | selectivity for FXIa over other relevant enzymes [3]: at least 200 fold | HS (Hill slope) ([3]; S-2366 hydrolysis, pH 7.4, 37 °C): 1.3 ± 0.1 | IC50 [5]: no inhibition | IC50 [6]: no inhibition | HS [7]: 2.2 ± 0.6 | formation of FIXaβ [9]: not detectable | IC50 [10]: 16 µM | HS ([10]; UFH 0 µM): 1.3 ± 0.1 | HS ([10]; UFH 0.13 µM): 1.4 ± 0.2 | HS ([10]; UFH 3.33 µM): 1.7 ± 0.2 | HS ([10]; UFH 33.3 µM): 4.0 ± 0.9 | HS [12]: 3.0 ± 1.8 | VMAX ([13]; [6] 0.005 µg/mL): 93.7 ± 3.2 mAU/min | VMAX ([13]; [6] 0.5 µg/mL): 74.6 ± 2.6 mAU/min | VMAX ([13]; [6] 2.5 µg/mL): 56.9 ± 1.5 mAU/min | VMAX ([13]; [6] 5.0 µg/mL): 32.3 ± 2.1 mAU/min | VMAX ([13]; [6] 50.0 µg/mL): 17.2 mAU/min and 17.2 ± 1.2 mAU/min | ΔY [14]: 83 ± 10
Compound: O=C(OC[C@H]1O[C@@H](OC(=O)c2cc(OS(=O)(=O)[O-])c(O)c(OS(=O)(=O)[O-])c2)[C@H](OC(=O)c2cc(OS(=O)(=O)[O-])c(O)c(OS(=O)(=O)[O-])c2)[C@@H](OC(=O)c2cc(OS(=O)(=O)[O-])c(O)c(OS(=O)(=O)[O-])c2)[C@@H]1OC(=O)c1cc(OS(=O)(=O)[O-])c(O)c(OS(=O)(=O)[O-])c1)c1cc(OS(=O)(=O)[O-])c(O)c(OS(=O)(=O)[O-])c1.[Na+].[Na+].[Na+].[Na+].[Na+].[Na+].[Na+].[Na+].[Na+].[Na+] [Molecule 6, sulfated pentagalloylglucoside]
retention of inhibitory potency with the catalytic domain of FXIa [8]: ~ 100% | decrease of VMAX ([8]; 6 from 0 to 5.0 µg/mL): ~5 fold | VMAX ([8]; [6] 0.5 µg/mL): 53.9 ± 1.4 mAU/min | less effective than enoxaparin at molar levels ([1]; molar basis): 36 fold | G (shear elastic modulus strength) ([11]; 6 at 20 µg/mL): 8.2 × 10^3 kDynes/cm^3 | G (shear elastic modulus strength) ([11]; 6 at 135 µg/mL): 5.0 × 10^3 kDynes/cm^3 | G (shear elastic modulus strength) ([11]; 6 at 190 µg/mL): 3.8 × 10^3 kDynes/cm^3 | G (shear elastic modulus strength) ([11]; 6 at 280 µg/mL): 0.9 × 10^3 kDynes/cm^3 | reduction of G [11, 15]: ~8 fold | reduction of MA [11, 15]: ~ 4 fold | concentration required for a 2-fold increase in PT [2]: 298 µg/mL
